Among the data in ChEMBL document CHEMBL4627246, “Pyroglutamide-Based P2X7 Receptor Antagonists Targeting Inflammatory Bowel Disease” (J Med Chem, 2020) are inhibition values, retold here.

The source made the active and inactive calls. How the calls were made is not given here.

For this test, the target named is T1, P2X purinoceptor 7 (Homo sapiens) (UniProt Q99572).
T1 sequence (whole entry): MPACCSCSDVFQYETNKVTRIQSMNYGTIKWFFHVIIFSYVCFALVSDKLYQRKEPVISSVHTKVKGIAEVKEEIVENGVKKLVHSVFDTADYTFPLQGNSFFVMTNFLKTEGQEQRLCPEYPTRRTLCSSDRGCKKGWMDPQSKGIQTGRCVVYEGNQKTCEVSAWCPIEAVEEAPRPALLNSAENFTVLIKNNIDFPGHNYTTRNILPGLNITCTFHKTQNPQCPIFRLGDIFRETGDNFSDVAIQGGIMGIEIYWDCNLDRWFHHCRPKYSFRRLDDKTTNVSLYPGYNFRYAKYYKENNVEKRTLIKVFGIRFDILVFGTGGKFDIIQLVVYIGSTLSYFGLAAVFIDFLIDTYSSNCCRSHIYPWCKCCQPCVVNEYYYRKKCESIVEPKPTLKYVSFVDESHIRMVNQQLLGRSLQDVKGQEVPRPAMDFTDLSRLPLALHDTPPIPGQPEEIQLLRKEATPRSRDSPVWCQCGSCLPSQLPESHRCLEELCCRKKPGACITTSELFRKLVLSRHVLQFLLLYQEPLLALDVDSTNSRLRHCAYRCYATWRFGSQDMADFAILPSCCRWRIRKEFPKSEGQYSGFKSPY
The test is described as follows: Inhibition of human P2X7 expressed in human HEK293 cells assessed as reduction in BzATP-stimulated TO-PRO-3 incorporation at 10 uM preincubated with compound and TO-PRO-3 for 15 mins prior to BzATP addition and measured after 1 hr by Fluo-3AM dye based flow cytometry relative to control. The class given is cell-based. The method in brief:
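HEK-293 cells overexpressing human P2RX7 loaded with Fluo-3 AM, then incubated with TO-PRO-3 (large pore uptake) and propidium iodide (viability) plus compound (10⁻⁵ M single point) for 15 min before BzATP 100 µM. After 1 h, flow cytometry; percentage of Fluo-3/TO-PRO-3 double-positive cells calculated. Mean of n ≥ 2 with positive control.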
Regarding `O=C(NCCc1ccccc1)[C@@H]1CCC(=O)N1Cc1ccc([N+](=O)[O-])cc1`, the inhibition stood at 0%.
In the case of `C[C@H](NC(=O)[C@@H]1C/C(=C\N(C)C)C(=O)N1)c1ccccc1`, the inhibition was determined as 0%.
The figure for `O=C(NCc1ccccc1)[C@@H]1CCC(=O)N1Cc1ccccc1` is 0%.
For the molecule `O=C1CC[C@@H](C(=O)NCc2ccncc2)N1`, the inhibition result was “inactive”.
As for `O=C1CC[C@@H](C(=O)NCc2ccc(Cl)cc2Cl)N1`, the inhibition entry is “inactive”.
The same measure for `O=C1CC[C@@H](C(=O)NCc2ccccc2)N1`: “inactive”; for `COC(=O)[C@@H]1CCC(=O)N1Cc1ccccc1`: “inactive”.
In the case of `O=C(NCc1ccccc1Cl)[C@@H]1CCC(=O)N1Cc1ccc(Cl)cc1Cl`, the inhibition was 0%.
For `COc1ccccc1CNC(=O)[C@@H]1CCC(=O)N1`, the inhibition result was “inactive”.
The entry for `COC(=O)[C@@H]1CCC(=O)N1c1cccc(C(F)(F)F)c1` is “inactive”.
On to `COC(=O)[C@@H]1CCC(=O)N1c1ccc(Cl)cc1`, for which the inhibition entry was “inactive”.
The entry for `COC(=O)[C@@H]1CCC(=O)N1c1ccccc1` is “inactive”; for `O=C1CC[C@@H](C(=O)NC2CCCCC2)N1` it is “inactive”.
The entry for `O=C1CC[C@@H](C(=O)NC2CC3CCC2C3)N1` (stereo partly specified) is “inactive”; for `O=C(NCc1ccc(Cl)cc1Cl)[C@@H]1CCC(=O)N1c1ccccc1Cl` it is 0%.
In the case of `COC(=O)[C@@H]1CCC(=O)N1Cc1ccc([N+](=O)[O-])cc1`, the inhibition result was “inactive”.
The same measure for `O=C(NCc1ccc(Cl)cc1Cl)[C@@H]1CCC(=O)N1c1cccc(C(F)(F)F)c1`: 0%.
The same measure for `O=C(NCc1ccc(Cl)cc1Cl)[C@@H]1CCC(=O)N1Cc1ccc([N+](=O)[O-])cc1`: 0%; for `O=C1CC[C@@H](C(=O)NCc2ccccc2Cl)N1`: “inactive”.
The entry for `C[C@@H](NC(=O)[C@@H]1CCC(=O)N1)c1ccccc1` is “inactive”; for `COC(=O)[C@@H]1CCC(=O)N1c1ccccc1Cl` it is “inactive”.
In the case of `Cc1ccc(CN2C(=O)CC[C@H]2C(=O)NCCc2ccccc2)cc1`, the inhibition was determined as 0%.
As for `COC(=O)[C@@H]1CCC(=O)N1C(c1ccc(Cl)cc1)c1ccc(Cl)cc1`, the inhibition result is “inactive”.
The entry for `COC(=O)[C@@H]1CCC(=O)N1[Si](C)(C)C` is “inactive”.
As for `COc1cc(NC(=O)[C@@H]2CCC(=O)N2)cc(OC)c1OC`, the inhibition result is “inactive”.
The same measure for `CN(C)/C=C1\CC[C@@H](C(=O)NCc2ccc(Cl)cc2Cl)NC1=O`: 6%; for `CN(C)C1N(Cc2ccc(Cl)cc2Cl)C(=O)[C@@H]2CC(=O)C(=O)N12` (stereo partly specified): 0%.
The entry for `COC(=O)[C@@H]1CCC(=O)N1c1ccc(Cl)cc1Cl` is “inactive”; for `COC(=O)[C@@H]1CCC(=O)N1c1cccc2ncccc12` it is “inactive”; for `COc1ccc(CNC(=O)[C@@H]2CCC(=O)N2)cc1` it is “inactive”.
The figure for `O=C(NCCc1ccccc1)[C@@H]1CCC(=O)N1Cc1ccccc1` is 0%; for `COC(=O)[C@@H]1CCC(=O)N1C(c1ccccc1)c1ccccc1` it is “inactive”; for `COC(=O)[C@@H]1CCC(=O)N1Cc1ccc(Br)cc1` it is “inactive”.
Turning to `COC(=O)[C@@H]1CCC(=O)N1Cc1ccc(C)cc1`, the inhibition result is “inactive”.
As for `COC(=O)[C@@H]1CCC(=O)N1c1ccncc1`, the inhibition result is “inactive”.
On to `COC(=O)[C@@H]1CCC(=O)N1Cc1ccc(OC)cc1`, for which the inhibition result is “inactive”.
With `O=C1CCCC(C(=O)O)N1` (stereo unspecified), the inhibition was 0%.
The same measure for `O=C(NCc1ccco1)[C@@H]1CCC(=O)N1Cc1ccc(Cl)cc1Cl`: 0%; for `COC(=O)[C@@H]1CCC(=O)N1Cc1ccc(Cl)cc1Cl`: “inactive”; for `NC(=O)[C@@H]1CCC(=O)N1`: “inactive”.
With `C[C@H](NC(=O)[C@@H]1CCC(=O)N1c1cccs1)c1ccc(Cl)cc1Cl`, the inhibition stood at 0%.
The figure for `CN(C)/C=C1\C[C@H]2C(=O)N(CCc3ccccc3)C(N(C)C)N2C1=O` (stereo partly specified) is 0%; for `O=C1CC[C@@H](C(=O)NCc2cc(C(F)(F)F)ccc2Cl)N1` it is “inactive”; for `O=C(NCc1ccc(Cl)cc1Cl)[C@@H]1CCC(=O)N1Cc1ccccc1Cl` it is 85%.
As for `CN(C)/C=C1\C[C@@H](C(=O)NCc2ccc(Cl)cc2Cl)NC1=O`, the inhibition turned out to be 53%.
For the molecule `COC(=O)[C@@H]1CCC(=O)N1c1cccs1`, the inhibition result was “inactive”.
The entry for `COc1ccc(NC(=O)[C@@H]2CCC(=O)N2)cc1F` is “inactive”; for `Cc1ccc(NC(=O)[C@@H]2CCC(=O)N2)cc1` it is “inactive”.
On to `COC(=O)[C@@H]1CCC(=O)N1Cc1ccccc1Cl`, for which the inhibition entry is “inactive”.
The same measure for `COC(=O)[C@@H]1COC(=O)N1`: “inactive”; for `O=C1N[C@H](C(=O)O)CO1`: “inactive”; for `COC(=O)C1C/C(=C\N(C)C)C(=O)N1C(=O)OC` (stereo unspecified): “inactive”.
Regarding `O=C1CC[C@@H](C(=O)Nc2ccncc2)N1`, the inhibition result is “inactive”.
The entry for `COc1ccc(NC(=O)[C@@H]2CCC(=O)N2)cc1` is “inactive”; for `O=C1CC[C@@H](C(=O)Nc2ccc(Cl)cc2Cl)N1` it is “inactive”; for `COC(=O)[C@@H]1CCC(=O)N1` it is “inactive”.
With `COC(=O)[C@@H]1CCC(=O)N1c1ccc(OC)cc1`, the inhibition result is “inactive”.
Turning to `CN(C)C(=O)[C@@H]1CCC(=O)N1c1ccccc1`, the inhibition came out at 0%.
The same measure for `COC(=O)[C@@H]1CCC(=O)N1Cc1ccc(Cl)cc1`: “inactive”; for `O=C1CC[C@@H](C(=O)Nc2ccccc2)N1`: “inactive”; for `COC(=O)[C@@H]1CCC(=O)N1c1cc(Cl)cc(Cl)c1`: “inactive”.
The figure for `O=C(Nc1ccc(Cl)cc1Cl)[C@@H]1CCC(=O)N1c1ccccc1` is 0%; for `CN(C)/C=C1\C[C@H]2C(=O)N(Cc3ccccc3)C(N(C)C)N2C1=O` (stereo partly specified) it is 0%.
On to `COc1ccc(NC(=O)[C@@H]2CCC(=O)N2)c(OC)c1`, for which the inhibition entry is “inactive”.
On to `COc1ccc(CNC(=O)[C@@H]2CCC(=O)N2)c(OC)c1`, for which the inhibition result was “inactive”.
The figure for `O=C(NCc1ccc(Cl)cc1Cl)[C@@H]1CCC(=O)N1c1ccncc1` is 0%.
Turning to `O=C1CC[C@@H](C(=O)NCCc2ccc(Cl)cc2Cl)N1`, the inhibition result is “inactive”.
In the case of `CCCCCCNC(=O)[C@@H]1CCC(=O)N1`, the inhibition entry is “inactive”.
`COC(=O)[C@@H]1CCC(=O)N1c1ccc(C#N)cc1`: the inhibition result is “inactive”.
The same measure for `O=C1CC[C@@H](C(=O)NCC2CCCCC2)N1`: “inactive”; for `COC(=O)[C@@H]1CCC(OC)=N1`: “inactive”.
On to `O=C1CC[C@@H](C(=O)NCCc2ccccc2)N1`, for which the inhibition result was “inactive”.
The same measure for `O=C(NCc1ccc(Cl)cc1Cl)[C@@H]1CCC(=O)N1c1cccc2ncccc12`: 0%; for `C[C@H](NC(=O)[C@@H]1CCC(=O)N1)c1ccccc1`: “inactive”.
Take `O=C(NCc1ccc(Cl)cc1Cl)[C@@H]1C/C(=N\O)C(=O)N1c1cccs1`: the inhibition stood at 76%.
The same measure for `COC(=O)[C@@H]1CCC(=O)N1c1ccoc1`: “inactive”; for `O=C1CC[C@@H](C(=O)NCc2cccc(C(F)(F)F)c2Cl)N1`: “inactive”.
On to `C[C@@H](NC(=O)[C@@H]1C/C(=C\N(C)C)C(=O)N1)c1ccccc1`, for which the inhibition worked out at 0%.
The figure for `COc1ccccc1CNC(=O)[C@@H]1C/C(=C\N(C)C)C(=O)N1` is 0%; for `O=C(NCc1ccc(Cl)cc1Cl)[C@@H]1CCC(=O)N1c1cc(Cl)cc(Cl)c1` it is 0%; for `COc1cc(N2C(=O)[C@@H]3C/C(=C\N(C)C)C(=O)N3C2N(C)C)cc(OC)c1OC` (stereo partly specified) it is 0%.
The same measure for `COC(=O)C1CNC(=O)C1` (stereo unspecified): “inactive”; for `O=C(NCc1ccc(Cl)cc1Cl)C1CC(=O)N(c2cccs2)C1` (stereo unspecified): 92%; for `C[C@@H](c1ccccc1)N1C(=O)[C@@H]2C/C(=C\N(C)C)C(=O)N2C1N(C)C` (stereo partly specified): 0%.
The same measure for `COC(=O)[C@@H]1CCC(=O)N1C`: “inactive”.
Regarding `O=C(NCc1ccc(Cl)cc1Cl)[C@@H]1CCC(=O)N1Cc1ccc(Cl)cc1Cl`, the inhibition is 0%.

One may read the inhibition as the relative decrease from the control value, in per cent.
